How the values were obtained:
[1] = target: T1, NAD-dependent protein deacetylase sirtuin-2 (Homo sapiens) (UniProt Q8IXJ6); experiment: Inhibition of human recombinant GST-tagged SIRT2 using KI179 as substrate at 50 uM preincubated for 5 mins followed by enzyme addition measured after 1 hr by fluorescence assay relative to control
T1 sequence (whole entry): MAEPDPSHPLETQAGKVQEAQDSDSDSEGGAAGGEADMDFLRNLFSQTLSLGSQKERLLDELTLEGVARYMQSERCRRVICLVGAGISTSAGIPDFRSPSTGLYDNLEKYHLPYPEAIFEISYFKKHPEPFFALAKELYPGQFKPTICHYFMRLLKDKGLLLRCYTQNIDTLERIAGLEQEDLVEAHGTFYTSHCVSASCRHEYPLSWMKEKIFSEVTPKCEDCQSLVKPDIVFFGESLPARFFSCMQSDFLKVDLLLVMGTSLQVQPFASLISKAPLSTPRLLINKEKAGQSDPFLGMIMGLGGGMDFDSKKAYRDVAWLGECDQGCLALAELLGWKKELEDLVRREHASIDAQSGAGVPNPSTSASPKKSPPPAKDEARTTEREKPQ
Summary of the method: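 Recombinant GST-SIRT2, Fluor de Lys assay in SIRT assay buffer. Acetylated peptide KI179 at 0.7 Km (Km 198 µM) and NAD+ at 0.9 Km (reported Km 547 µM). Buffer, substrate, NAD+ and compound in DMSO preincubated 5 min at room temperature. Enzyme added to start; 1 h at 37 °C. Developer with 2 mM nicotinamide added; 45 min at 37 °C; fluorescence read. Mean ± SD, ≥3 experiments.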

[2] = target: T2, NAD-dependent protein deacetylase sirtuin-1 (Homo sapiens) (UniProt Q96EB6); conditions: at 50 µM;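 note: recombinant GST-tagged human SIRT1 enzyme assay with KI177 substrate, fluorescence read 1 h after enzyme addition, inhibition expressed relative to control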
T2 sequence (whole entry): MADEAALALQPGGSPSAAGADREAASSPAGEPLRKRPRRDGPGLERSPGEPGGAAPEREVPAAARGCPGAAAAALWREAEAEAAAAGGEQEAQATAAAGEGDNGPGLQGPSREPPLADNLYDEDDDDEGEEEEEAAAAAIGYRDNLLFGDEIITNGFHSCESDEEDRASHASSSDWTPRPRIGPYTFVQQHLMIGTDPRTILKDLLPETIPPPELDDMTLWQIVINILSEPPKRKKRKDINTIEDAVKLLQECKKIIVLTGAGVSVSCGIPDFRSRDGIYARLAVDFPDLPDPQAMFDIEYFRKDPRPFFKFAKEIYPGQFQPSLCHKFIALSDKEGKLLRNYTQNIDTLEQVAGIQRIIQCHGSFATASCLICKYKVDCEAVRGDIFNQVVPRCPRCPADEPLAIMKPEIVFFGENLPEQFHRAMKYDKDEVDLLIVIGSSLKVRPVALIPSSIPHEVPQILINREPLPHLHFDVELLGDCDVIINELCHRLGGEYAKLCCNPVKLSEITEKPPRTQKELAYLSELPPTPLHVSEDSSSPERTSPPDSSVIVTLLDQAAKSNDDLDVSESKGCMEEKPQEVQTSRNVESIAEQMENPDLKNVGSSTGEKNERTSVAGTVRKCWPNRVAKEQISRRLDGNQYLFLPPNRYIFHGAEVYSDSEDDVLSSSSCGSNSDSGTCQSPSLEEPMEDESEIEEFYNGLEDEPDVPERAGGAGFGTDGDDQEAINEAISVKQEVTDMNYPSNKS

[3] = target: T3, NAD-dependent protein deacetylase sirtuin-3, mitochondrial (Homo sapiens) (UniProt Q9NTG7); conditions: at 50 µM;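 note: recombinant His-tagged human SIRT3 with KI179 substrate, fluorescence read after 1 h, inhibition expressed relative to control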
T3 sequence (whole entry): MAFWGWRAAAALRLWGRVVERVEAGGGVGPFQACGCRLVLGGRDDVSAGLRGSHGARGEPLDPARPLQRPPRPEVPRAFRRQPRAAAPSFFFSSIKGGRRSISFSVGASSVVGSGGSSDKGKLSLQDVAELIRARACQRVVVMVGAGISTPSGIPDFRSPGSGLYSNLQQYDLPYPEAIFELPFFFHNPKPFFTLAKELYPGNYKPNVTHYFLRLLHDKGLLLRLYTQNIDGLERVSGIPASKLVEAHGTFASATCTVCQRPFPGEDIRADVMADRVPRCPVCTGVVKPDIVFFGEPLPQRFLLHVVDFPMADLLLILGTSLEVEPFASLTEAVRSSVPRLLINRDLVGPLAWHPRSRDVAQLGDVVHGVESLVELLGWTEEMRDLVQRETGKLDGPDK

inhibition [1]	inhibition [2]	inhibition [3]	Compound
49%	66%	68%	CC(=S)NCCCC[C@H](NC(=O)[C@@H]1CCCN1C(=O)OC(C)(C)C)C(=O)NCCc1cccnc1
18%	62%	16%	CC(=S)NCCCC[C@H](NC(=O)CN(C)C)C(=O)Nc1ccccc1
58%	95%	62%	CC(=S)NCCCC[C@H](NC(=O)CCc1cccnc1)C(=O)NCC(=O)c1ccccc1
67%	91%	71%	CC(=S)NCCCC[C@H](NC(=O)OCc1ccccc1)C(=O)NCc1ccccc1
21%	83%	39%	CC(=S)NCCCC[C@H](NC(=O)CCc1ccccc1)C(=O)Nc1cccnc1
44%	80%	45%	CC(=S)NCCCC[C@H](NC(=O)[C@@H]1CCCN1C(=O)OC(C)(C)C)C(=O)Nc1ccccc1
71%	100%	84%	CC(=S)NCCCC[C@H](NC(=O)CCCCCc1ccccc1)C(=O)NCc1ccccc1
86%	96%	85%	CC(=S)NCCCC[C@H](NC(=O)OCc1ccccc1)C(=O)N[C@@H](C)C(N)=O
54%	90%	69%	CC(=S)NCCCC[C@H](NC(=O)[C@@H]1C[C@@H](O)CN1C(=O)OCc1ccccc1)C(=O)Nc1ccccc1
81%	83%	62%	CC(=S)NCCCC[C@H](NC(=O)OCc1ccccc1)C(=O)Nc1ccccc1
13%	86%	19%	CC(=S)NCCCC[C@H](NC(=O)[C@@H]1CCCN1)C(=O)Nc1ccccc1
87%	97%	93%	CC(=S)NCCCC[C@H](NC(=O)[C@@H]1C[C@@H](O)CN1C(=O)OCc1ccccc1)C(=O)NCc1ccccc1
65%	96%	68%	CC(=S)NCCCC[C@H](NC(=O)CCc1ccccc1)C(=O)NCC(=O)c1ccccc1
74%	94%	72%	CC(=S)NCCCC[C@H](NC(=O)CCc1ccccc1F)C(=O)Nc1cccnc1
87%	91%	63%	CC(=S)NCCCC[C@H](NC(=O)OC(C)(C)C)C(=O)NCC(=O)c1ccccc1
61%	85%	46%	CC(=S)NCCCC[C@H](NC(=O)OCc1ccccc1)C(=O)NCCc1c[nH]c2ccccc12
73%	96%	61%	CC(=S)NCCCC[C@H](NC(=O)C[C@@H]1NC(=O)[C@H](Cc2ccccc2)NC1=O)C(=O)NCC(=O)c1ccccc1
54%	77%	45%	CC(=S)NCCCC[C@H](NC(=O)OCc1ccccc1)C(=O)NCC(O)c1ccccc1 (some centres not stated)
95%	97%	76%	CC(=S)NCCCC[C@H](NC(=O)[C@@H]1CCCN1C(=O)OC(C)(C)C)C(=O)NCC(=O)c1ccccc1
70%	84%	59%	CC(=S)NCCCC[C@H](NC(=O)OCc1ccccc1)C(=O)Nc1cccnc1
39%	82%	44%	CC(=S)NCCCC[C@H](NC(=O)CCc1cccnc1)C(=O)Nc1ccccc1
76%	98%	72%	CC(=S)NCCCC[C@H](NC(=O)CCCc1ccccc1)C(=O)NCC(=O)c1ccccc1
79%	87%	68%	CC(=S)NCCCC[C@H](NC(=O)OCc1ccccc1)C(=O)NCCc1c[nH]c2ccc(OCc3ccccc3)cc12
74%	99%	87%	CC(=S)NCCCC[C@H](NC(=O)CCCCCCc1ccccc1)C(=O)NCc1ccccc1
83%	98%	82%	CC(=S)NCCCC[C@H](NC(=O)CCCCCc1ccccc1)C(=O)NCC(=O)c1ccccc1
94%	97%	74%	CC(=S)NCCCC[C@H](NC(=O)OCc1ccccc1)C(=O)NCC(=O)c1ccccc1
28%	41%	24%	CC(=S)NCCCC[C@H](NC(=O)OC(C)(C)C)C(=O)NCCc1cccnc1
72%	91%	77%	CC(=S)NCCCC[C@H](NC(=O)OCc1ccccc1)C(=O)NCC(N)=O
52%	72%	41%	CC(=S)NCCCC[C@H](NC(=O)OCc1ccccc1)C(=O)NCCc1ccccc1
